From PubChem BioAssay
Shown are actives, neighbours in structure and some others; about 7.2% of the full set was active somewhere.
D1 allo mod – allosteric modulators of human D1 dopamine receptor. P21728. HEK293 D1, CRE-luciferase, dopamine EC30 potentiation; actives deviate in either direction. B-score at 10 µM. hit rate 5.9% among 58,000. AID 641;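 active = luminescence count or its row- and column-corrected plate score outside the 99.7% band of the plate's sample wells, on either side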
Target sequence (P21728 whole entry, looked up): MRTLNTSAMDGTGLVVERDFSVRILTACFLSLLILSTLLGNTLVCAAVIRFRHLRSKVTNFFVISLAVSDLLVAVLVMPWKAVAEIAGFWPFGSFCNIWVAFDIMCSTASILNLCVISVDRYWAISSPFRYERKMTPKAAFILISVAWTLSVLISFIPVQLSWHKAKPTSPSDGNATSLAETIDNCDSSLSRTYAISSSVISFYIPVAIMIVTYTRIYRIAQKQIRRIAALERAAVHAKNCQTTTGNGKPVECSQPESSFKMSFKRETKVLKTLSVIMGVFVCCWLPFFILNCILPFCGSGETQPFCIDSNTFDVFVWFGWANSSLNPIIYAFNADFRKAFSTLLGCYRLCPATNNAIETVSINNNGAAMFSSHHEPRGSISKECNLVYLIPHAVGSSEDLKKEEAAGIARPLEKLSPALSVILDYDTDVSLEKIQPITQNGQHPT
M1 antagonist – M1 muscarinic receptor (rat) antagonism; P08482; B-score at 10 µM; CHO-M1 cells, Fluo-4 calcium, ACh EC80 antagonist mode; stronger effect = lower value; hit rate 3.4% among 64,000;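 active = calcium fluorescence response, raw or row-and-column corrected B-score, differing from the plate sample mean either way at a set confidence level, mostly lower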
BAP1 inh – inhibitors of human BAP1 deubiquitinase; Q92560; recombinant BAP1, Ub-AMC hydrolysis fluorescence kinetic; stronger effect = lower value; calls only at 20 µM; hit rate 0.48% among 72,000;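 active = activity remaining at or below 50% of control, provided the compound also passes the data quality filters; inactive = the rest, including low values that fail the filters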;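 also: 100% = DMSO wells rate and 0% = substrate alone blank rate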
HEK293 NFkB inh – inhibitors of the PMA/ionomycin-induced NF-kB reporter in HEK293 cells; hit rate 0.21% among 62,000; AID 465; HEK-293 NF-kB luciferase reporter, luminescence; inhibition, % at 3 µM;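 active = inhibition above the mean of all tested compounds plus 3 SD, cut at about 40% in these data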;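 also: 0% = stimulated DMSO wells and 100% = 10 µM reference inhibitor 5653914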
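Timing: 1 h pretreatment, 16 h stimulation, 37 °C; system: HEK-293 cells with stable firefly luciferase reporter driven by four HIV NF-kB elements; doses: 3 µM once, 0.30% DMSO; measured by: luciferase luminescence; control set: DMSO and 10 µM reference inhibitor; repeats: single test; reagent: PMA plus ionomycin mix as NF-kB-activating stimulus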
M1 ag – activates the M1 muscarinic receptor; CHO-M1 cells, Fluo-4 calcium fluorescence, agonist mode; stronger effect = higher value; B-score at 10 µM; hit rate 3% among 64,000; AID 626;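 active = fluorescence rise, raw or as B-score row- and column-corrected plate score, outside the 99.7% band of its plate's samples, either direction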
hDAT+cocaine – modulates human dopamine transporter uptake under cocaine; Q01959; LLC-PK1 hDAT cells, [14C]-dopamine uptake with cocaine IC80; actives deviate in either direction; B-score at 10 µM; hit rate 1.3% among 110,000; AID 449768;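 active = Z score or B-score, a plate-position-corrected score, falls beyond the plate's 99.7% confidence bounds, in either direction; inactive = both scores lie inside the 99.7% bounds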;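 also: scored against the spread of the other compound wells on the same plate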
D1 mod confirm – confirmation of human D1 dopamine receptor allosteric modulators; luminescence at 10 µM; HEK293 D1 CRE-luciferase, dopamine EC30 potentiation; stronger effect = higher value; shares compounds with D1 allo mod; hit rate 88% among 2,200;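 active = luminescence in either of two replicates above the same-plate mean plus 3 SD of the low-dose dopamine control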
D1 no dopamine – D1 (human) signaling in absence of dopamine. luminescence at 10 µM. shares compounds with D1 allo mod. HEK293 D1 CRE-luciferase, luminescence, no dopamine; stronger effect = higher value. hit rate 0.8% among 1,900. AID 646; in the data active = luminescence above about 3900
Isoprot counter – counter-screen for D1 modulators: isoproterenol response in HEK293 cells | shares compounds with D1 allo mod | HEK293 D1 CRE-luciferase, isoproterenol EC30 counter-screen | calls only at 10 µM | hit rate 63% among 2,200;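 active = luminescence in either replicate above plate mean of wells with a partly effective reference agonist dose plus 3 SD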;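 also: isoproterenol raises cAMP through native beta-adrenoceptor Gs so signal bypasses D1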
Active calls of the source: *; i = inactive; . = no result shown; + = active, no number.

SMILES	D1 allo mod	M1 antagonist	BAP1 inh	HEK293 NFkB inh	M1 ag	hDAT+cocaine	D1 mod confirm	D1 no dopamine	Isoprot counter
COc1ccc2c(c1)C(=O)N(c1ccccc1OC)C(=O)C2(C)C	6.89*	-0.0501	i	14.8	-0.165	-0.59	11528*	1476	i
O=C(NCCCCNC(=O)c1cccc([N+](=O)[O-])c1)c1cccc([N+](=O)[O-])c1	.	.	i	.	.	.	.	.	.
N#Cc1nc(N2CCCCC2)nc(N2CCOCC2)n1	7.48*	-1.36	i	-0.7	-0.138	-0.526	9460*	.	+
CCCn1nc(NS(C)(=O)=O)c2cc3cccc(C)c3nc21	16.3*	0.395	i	14.2	-0.4	-0.286	16772*	1876	+
CCOc1ccc(CNC(=O)CCn2c(=O)oc3ccccc32)cc1	5.36*	-0.483	i	15.7	1.75	-0.0674	5860	1400	i
CCn1c(SCC(=O)Nc2nccs2)nnc1-c1ccc(S(=O)(=O)N2CCCCCC2)cc1	.	.	.	.	.	-0.846	.	.	.
CCCCOc1ccc(C(=O)NCc2n[nH]c(=S)n2-c2cccc(C)c2)cc1	.	.	i	.	.	.	.	.	.
N#Cc1nc(N2CCCC2)nc(N2CCCC2)n1	5.65*	0.0259	i	36.4	-1.18	-0.438	16648*	1396	+
Cc1ccc(N2C(=O)C3C4c5ccccc5C(C(=O)O)(c5ccccc54)C3C2=O)cc1Cl (centres undefined)	.	.	i	.	.	.	.	.	.
COc1ccc(-c2nc(C)ncc2-c2csc(C)n2)c(O)c1	.	.	.	.	.	-0.142	.	.	.
c1ccc(OCCOc2ccccc2-c2nnco2)cc1	4.37*	-0.0168	i	2.3	-0.00158	0.486	6588	1756	i
CCOC(=O)Cc1[nH]nc2c1C(c1cccc(OC)c1OC)C(C#N)=C(N)O2 (centres undefined)	6.32*	0.876	i	8.7	-0.000464	1.24	7976*	1640	i
COc1cccc2cc(NC(=O)c3ccc(Cl)cc3)c(=O)oc12	.	.	i	.	.	.	.	.	.
N#Cc1nc(-c2cccs2)oc1NCc1ccc2c(c1)OCO2	16.5*	-0.444	i	.	-0.71	0.145	19192*	1548	+
CC(C)C1C(C#N)=C(N)Oc2n[nH]c(-c3ccccc3)c21 (centres undefined)	3.81*	1.27*	i	2.7	-0.152	-0.141	13728*	1660	i
O=C(Nc1ccc(N2CCOCC2)cc1)c1ccncc1	.	.	.	.	.	-0.225	.	.	.
CC1(C)Cc2nc(-c3ccccc3)n3cnnc3c2CO1	9.47*	0.263	.	12.7	-0.565	-0.041	13436*	1760	+
CCOC(=O)c1cccc(NC(=O)C2CCCN(S(=O)(=O)c3c(C)n[nH]c3C)C2)c1 (centres undefined)	-0.265	-0.022	i	29.0	0.913	-0.279	.	.	.
Oc1ccc(N2CCN(c3ncnc4sc5c(c34)CCC5)CC2)cc1	-1.95	0.642	i	-9.8	-1.13	-1.49	.	.	.
CCOC(=O)N1CCN(C(=O)CCCn2c(=S)[nH]c3ccccc3c2=O)CC1	3.13*	1.38	i	-3.5	0.315	4.6	8792*	1740	i
O=C1CC(c2ccccc2)C(C(=O)O)N1 (centres undefined)	14.9*	-0.147	i	3.7	0.656	0.7	4528	.	i
COc1ccc(OC)c(NC(=O)CN(c2ccc(C(C)C)cc2)S(=O)(=O)c2c(C)noc2C)c1	-0.039	0.173	i	17.0	0.0184	0.116	.	.	.
COCCCn1c(-c2ccco2)nc2ccccc2c1=O	2.73	-0.518	i	4.1	0.0235	0.11	.	.	.
Cc1cc(NC(=O)COc2nnc(-c3ccccc3)c3ccccc23)no1	5.49*	0.345	i	12.5	-0.0726	0.483	6684*	1432	i
CC(=O)Nc1cc2c(cc1C(=O)c1ccccc1)OCCO2	6.34*	-0.313	i	9.0	-1.23	.	8592*	1552	+
SMILES	D1 allo mod	M1 antagonist	BAP1 inh	HEK293 NFkB inh	M1 ag	hDAT+cocaine	D1 mod confirm	D1 no dopamine	Isoprot counter
Cc1ccccc1-n1nc2c(c1NC(=O)COc1ccccc1)CSC2	.	.	i	.	.	.	.	.	.
Cc1c(NS(=O)(=O)CC23CCC(CC2=O)C3(C)C)c(=O)n(-c2ccccc2)n1C (centres undefined)	3.31*	1.4	i	8.4	-0.181	0.784	6536	1760	i
CCC1CCc2c(sc3ncnc(N4CCOCC4)c23)C1 (centres undefined)	17.1*	-0.233	i	21.2	0.96	0.278	15132*	1584	+
Cc1cc(NCCO)n2c(nc3ccccc32)c1C#N	.	.	i	.	.	.	.	.	.
c1ccc(C2=Nn3c(nnc3-c3ccncc3)SC2)cc1	2.89*	0.961	i	-2.9	0.774	-0.178	9856*	1576	i
COC(=O)c1cc(NC2c3ncccc3C(=O)N2Cc2ccccc2)cc(C(=O)OC)c1 (centres undefined)	18.7*	0.176	i	7.6	2.77	-0.194	20824*	1580	+
Cc1c(N=Cc2ccccc2F)c(=O)n(-c2ccccc2)n1C	.	.	i	.	.	.	.	.	.
O=C(Nc1ccc(-c2nc3ccccc3o2)cc1)c1ccc([N+](=O)[O-])o1	.	.	i	.	.	.	.	.	.
c1ccc(-c2nnc3sc(CN4CCc5ccccc54)cn23)cc1	2.61*	-0.737	i	19.8	0.699	0.375	15088*	1624	i
COC(=O)c1ccc(COC(=O)c2ccc(-n3cnnn3)cc2)o1	5.99*	-0.0678	i	8.9	-0.0267	-0.0236	5052	.	i
COC(=O)Cn1cnc2c(C#N)c3n(c2c1=O)CCCCC3	-0.474	-0.0139	i	17.2	-0.0331	-0.544	.	.	.
CCOc1cc(C2C(C#N)=C(N)Oc3n[nH]c(-c4ccccc4)c32)ccc1O (centres undefined)	3.81*	-0.0522	i	1.8	1.24	-0.039	5848*	1448	i
CCOC(=O)Cc1nnc(NC(=O)CSc2nnc3c4ccccc4n(C(C)C)c3n2)s1	7.5*	0.307	i	8.5	-1.72	0.328	11008*	1700	+
CCOC(=O)N1CCC(N2Cc3cccc(C(=O)Nc4ccc(F)cc4)c3C2=O)CC1	.	.	.	.	.	0.0334	.	.	.
Cn1c(N2CCCC2)nc2c1c(=O)n(Cc1ccc(Cl)cc1)c(=O)n2C	8.97*	0.778	i	14.1	1.09	0.501	17964*	1940	+
CN1CCc2[nH]c3ccc(C(=O)NN)cc3c2C1	.	.	.	.	.	-0.844	.	.	.
O=C(c1cccs1)c1coc2ccc(O)c(CN3CCOCC3)c12	17.6*	-0.445	i	12.8	0.0345	1.01	20688*	.	+
O=C1Sc2cccc3cccc1c23	.	.	i	.	.	.	.	.	.
